Active and inactive are the calls of the source. No cut-off for these calls is given here.
Experiments:
[1] = target: T1, Mineralocorticoid receptor (Rattus norvegicus) (UniProt P22199); test: Relative binding affinity to the rat mineralocorticoid receptor determined in rat renal cytosol using [3]Ald as ligand
T1 sequence (whole entry): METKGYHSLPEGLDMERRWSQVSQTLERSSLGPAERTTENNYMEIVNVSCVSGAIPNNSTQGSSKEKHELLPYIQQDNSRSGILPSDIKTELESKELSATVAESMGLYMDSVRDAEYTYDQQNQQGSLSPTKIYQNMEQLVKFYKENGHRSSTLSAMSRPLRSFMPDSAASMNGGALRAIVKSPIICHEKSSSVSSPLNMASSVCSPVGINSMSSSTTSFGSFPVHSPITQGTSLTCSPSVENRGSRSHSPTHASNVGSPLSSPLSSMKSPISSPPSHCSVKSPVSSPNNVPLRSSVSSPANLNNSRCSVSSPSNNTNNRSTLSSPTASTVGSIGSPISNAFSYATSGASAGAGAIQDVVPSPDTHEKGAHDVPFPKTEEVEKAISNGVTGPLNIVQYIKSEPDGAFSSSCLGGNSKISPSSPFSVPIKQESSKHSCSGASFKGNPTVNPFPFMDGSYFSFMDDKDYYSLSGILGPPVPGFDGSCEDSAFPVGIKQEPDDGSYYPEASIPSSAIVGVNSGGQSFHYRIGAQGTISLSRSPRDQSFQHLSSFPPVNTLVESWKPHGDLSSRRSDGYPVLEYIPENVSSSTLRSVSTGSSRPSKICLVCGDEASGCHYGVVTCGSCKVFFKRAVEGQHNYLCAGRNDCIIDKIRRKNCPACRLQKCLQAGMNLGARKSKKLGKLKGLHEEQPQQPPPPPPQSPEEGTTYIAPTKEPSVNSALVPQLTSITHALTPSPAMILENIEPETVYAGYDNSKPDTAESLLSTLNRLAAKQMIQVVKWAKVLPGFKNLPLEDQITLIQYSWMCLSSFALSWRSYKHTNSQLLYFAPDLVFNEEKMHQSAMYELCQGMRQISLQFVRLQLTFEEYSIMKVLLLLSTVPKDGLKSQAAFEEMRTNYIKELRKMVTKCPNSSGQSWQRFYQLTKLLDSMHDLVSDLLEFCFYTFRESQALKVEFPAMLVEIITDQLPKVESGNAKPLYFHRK
Procedure, shortened: (§1)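 Renal cytosol came from male Sprague-Dawley rats (4-8 weeks) adrenalectomized bilaterally 1 or 2 days earlier. It was incubated with various competitor concentrations and about 1 nM [3H]Ald for 42-48 h at 0 °C or 100-120 min at 25 °C. Bound and free steroid were separated by DCC.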

[2] = target: T1, Mineralocorticoid receptor (Rattus norvegicus); test: Relative binding affinity against mineralocorticoid receptor determined in rat renal cytosol using [3]Ald as ligand; procedure, shortened: as §1
[3] = target: T2, Progesterone receptor (Rattus norvegicus) (UniProt Q63449); test: Relative binding affinity against progesterone receptor determined in rat […] cytosol using [3H]DHT as ligand
T2 sequence (whole entry): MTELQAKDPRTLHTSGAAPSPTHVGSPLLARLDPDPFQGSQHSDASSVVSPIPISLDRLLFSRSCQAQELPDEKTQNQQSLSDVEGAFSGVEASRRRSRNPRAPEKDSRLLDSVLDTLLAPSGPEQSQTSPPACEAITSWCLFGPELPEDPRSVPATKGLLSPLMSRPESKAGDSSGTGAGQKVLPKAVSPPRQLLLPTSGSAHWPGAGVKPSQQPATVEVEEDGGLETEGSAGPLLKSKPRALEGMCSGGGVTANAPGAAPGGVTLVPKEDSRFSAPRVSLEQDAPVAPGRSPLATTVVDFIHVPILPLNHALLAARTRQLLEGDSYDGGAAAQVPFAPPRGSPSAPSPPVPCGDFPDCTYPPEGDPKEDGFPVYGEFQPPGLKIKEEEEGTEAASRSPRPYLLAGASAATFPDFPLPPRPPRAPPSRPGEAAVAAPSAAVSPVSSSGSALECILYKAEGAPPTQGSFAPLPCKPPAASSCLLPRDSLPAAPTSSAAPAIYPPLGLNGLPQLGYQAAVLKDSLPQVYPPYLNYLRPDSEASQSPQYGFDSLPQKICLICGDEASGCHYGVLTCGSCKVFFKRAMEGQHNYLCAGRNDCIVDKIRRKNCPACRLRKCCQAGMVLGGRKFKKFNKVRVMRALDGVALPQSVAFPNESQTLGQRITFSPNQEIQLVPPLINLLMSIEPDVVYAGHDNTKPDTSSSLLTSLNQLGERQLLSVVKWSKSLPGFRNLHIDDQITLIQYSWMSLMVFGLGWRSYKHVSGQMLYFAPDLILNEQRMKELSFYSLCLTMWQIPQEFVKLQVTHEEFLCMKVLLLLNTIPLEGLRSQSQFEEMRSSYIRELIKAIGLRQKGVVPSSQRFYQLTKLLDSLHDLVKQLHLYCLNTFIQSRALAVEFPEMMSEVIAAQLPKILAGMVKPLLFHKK

[4] = target: T1, Mineralocorticoid receptor (Rattus norvegicus); test: Antagonist activity against Mineralocorticoid receptor after oral administration in Male Sprague Dawley rats; (+) =positive; format: functional, organism-based; conditions: filed as antagonist
Procedure, shortened: (§2)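 Male rats were bilaterally adrenalectomized (bioassay modified from Kagawa). Ald (1 µg/kg) was given sc, immediately followed by test compound in sesame oil sc or orally. Urine was collected from 2 to 6 h after steroid. Potency came from the urinary Na/K ratio of sample versus control, with 95% confidence limits.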

[5] = target: T1, Mineralocorticoid receptor (Rattus norvegicus); test: Antagonist activity against Mineralocorticoid receptor was determined after subcutaneous administration in Male Sprague Dawley rats; format: functional, organism-based; procedure, shortened: as §2
[6] = target: T1, Mineralocorticoid receptor (Rattus norvegicus); test: Antagonist activity against Mineralocorticoid receptor after subcutaneous administration in Male Sprague Dawley rats; (+) =positive; format: functional, organism-based; conditions: filed as antagonist; procedure, shortened: as §2
[7] = target: T1, Mineralocorticoid receptor (Rattus norvegicus); test: Relative anti-mineralocorticoid potency compared to Spironolactone after oral administration; format: functional, organism-based; procedure, shortened: as §2
[8] = target: T1, Mineralocorticoid receptor (Rattus norvegicus); test: Agonist activity against Mineralocorticoid receptor was determined after subcutaneous administration in Male Sprague Dawley rats; (+) =positive; format: functional, organism-based; conditions: filed as agonist
Rattus norvegicus = species: Rattus norvegicus; test: Displacement of [3H]promegestone from progestin receptor of rat uterine cytosol at 0 degree Centigrade
Procedure, shortened: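 Uteri from estradiol-primed rats supplied the cytosol. It was incubated with various competitor concentrations and about 1 nM [3H]promegestone for 16-20 h at 0 °C. Bound and free steroid were separated by DCC. RBA (progesterone = 100%) = 100 × ratio of the 50%-inhibition concentrations of standard and competitor.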

[9] = target: T3, Androgen receptor (Rattus norvegicus) (UniProt P15207); test: Relative binding affinity against Androgen receptor in Male Sprague-Dawley rats
T3 sequence (whole entry): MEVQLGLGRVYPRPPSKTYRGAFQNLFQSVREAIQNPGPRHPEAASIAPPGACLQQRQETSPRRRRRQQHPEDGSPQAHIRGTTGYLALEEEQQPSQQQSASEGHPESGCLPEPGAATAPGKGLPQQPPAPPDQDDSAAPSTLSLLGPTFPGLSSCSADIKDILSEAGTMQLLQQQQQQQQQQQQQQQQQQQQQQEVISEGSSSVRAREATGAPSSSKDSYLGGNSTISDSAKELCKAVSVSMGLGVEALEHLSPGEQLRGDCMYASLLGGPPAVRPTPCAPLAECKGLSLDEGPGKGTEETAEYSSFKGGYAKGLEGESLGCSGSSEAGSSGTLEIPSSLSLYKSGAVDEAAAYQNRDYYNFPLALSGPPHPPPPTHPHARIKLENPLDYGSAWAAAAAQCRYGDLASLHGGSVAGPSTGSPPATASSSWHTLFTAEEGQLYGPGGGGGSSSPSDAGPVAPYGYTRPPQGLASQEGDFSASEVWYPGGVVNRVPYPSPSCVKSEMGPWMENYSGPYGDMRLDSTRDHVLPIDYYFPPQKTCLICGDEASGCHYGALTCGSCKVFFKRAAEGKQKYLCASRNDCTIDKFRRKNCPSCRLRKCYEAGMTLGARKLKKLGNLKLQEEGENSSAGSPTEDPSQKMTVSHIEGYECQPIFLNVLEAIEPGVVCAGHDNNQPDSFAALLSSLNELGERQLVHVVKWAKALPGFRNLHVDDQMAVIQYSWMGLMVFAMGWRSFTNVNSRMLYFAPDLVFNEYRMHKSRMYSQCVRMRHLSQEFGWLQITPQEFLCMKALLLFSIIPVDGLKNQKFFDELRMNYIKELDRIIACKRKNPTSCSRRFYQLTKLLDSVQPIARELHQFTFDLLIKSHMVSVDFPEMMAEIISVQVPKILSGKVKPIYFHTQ
Procedure, shortened: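 Rat ventral prostate cytosol from 4-8-week-old rats castrated 1 day earlier. Incubated with various competitor concentrations and about 1 nM [3H]DHT or [3H]methyltrienolone for 16-20 h at 0 °C. Bound and free steroid separated by dextran-coated charcoal.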

[10] = target: T3, Androgen receptor (Rattus norvegicus); test: In vivo relative androgenic activity in Male Sprague-Dawley rats; format: functional, organism-based
[11] = target: T1, Mineralocorticoid receptor (Rattus norvegicus); test: Displacement of [3]Aldosterone from mineralocorticoid receptor of rat renal cytosol at 0 degree Centigrade; procedure, shortened: as §1
[12] = target: T1, Mineralocorticoid receptor (Rattus norvegicus); test: Antagonist activity against Mineralocorticoid receptor after oral administration in Male Sprague Dawley rats; (-) = negative; format: functional, organism-based; procedure, shortened: as §2
[13] = target: T2, Progesterone receptor (Rattus norvegicus); test: Relative binding affinity against progesterone receptor in […]
[14] = target: T2, Progesterone receptor (Rattus norvegicus); test: In vivo relative Progestational activity in Male Sprague-Dawley rats was determined.; format: functional, organism-based

Q: Which results are given for CC12C=CC(=O)C=C1CCC1C2C=CC2(C)C1C1CC1[C@@]21CCC(=O)O1 (stereo partly specified)?
A: RBA [1]: 440%; RBA [2]: 220%

Q: For CC(=O)S[C@@H]1CC2=CC(=O)C=CC2(C)C2C=CC3(C)C(CC[C@@]34CCC(=O)O4)C21 (stereo partly specified), which RBA [1] is on record?
A: 71%

Q: What about the RBA [3] of the same compound?
A: 3.9%

Q: And the Activity [4]?
A: Antagonist

Q: And the RBA [2]?
A: 23%

Q: And the Activity [5]?
A: inactive

Q: What about the Activity [6] of the same compound?
A: Antagonist

Q: And the Relative potency [7]?
A: 0.77

Q: With CC12C=CC(=O)C=C1CCC1C2C=CC2(C)C1CC[C@@]21CCC(=O)O1 (stereo partly specified) as the compound, how does the RBA [1] read?
A: 71%

Q: What about the Activity [8] of the same compound?
A: Agonist

Q: What about the RBA (Rattus norvegicus) of the same compound?
A: 7.5%

Q: What about the RBA [2] of the same compound?
A: 120%

Q: And the Activity [5]?
A: inactive

Q: CC12CCC(=O)C=C1CCC1C2C=CC2(C)C(O)CCC12 (stereo unspecified) was tested. Which relative binding affinity (RBA) [9] did it give?
A: 120

Q: What about the Relative activity [10] of the same compound?
A: 0.7

Q: With CC12C=CC3C(CCC4CC(=O)CCC43C)C1CCC2O (stereo unspecified) as the compound, how does the relative binding affinity (RBA) [9] read?
A: 81

Q: What about the Relative activity [10] of the same compound?
A: 1

Q: How did the RBA [1] turn out when CC(C)(C)C(=O)S[C@@H]1CC2=CC(=O)CCC2(C)C2C=CC3(C)C(CC[C@@]34CCC(=O)O4)C21 (stereo partly specified) was run?
A: 42%

Q: And the RBA [11]?
A: 46%

Q: What about the RBA [3] of the same compound?
A: 38%

Q: And the Activity [6]?
A: Antagonist

Q: For CC12CCC(=O)C=C1C[C@@H](SC(=O)c1ccccc1)C1C2C=CC2(C)C1CC[C@@]21CCC(=O)O1 (stereo partly specified), which RBA [1] is on record?
A: 18%

Q: And the RBA [11]?
A: 11%

Q: And the RBA (Rattus norvegicus)?
A: 25%

Q: What about the Activity [5] of the same compound?
A: inactive

Q: C[C@]12CCC(=O)C=C1C=C[C@@H]1[C@@H]2CC[C@@]2(C)[C@H]1CC[C@@]21CCC(=O)O1 was tested. Which RBA [1] did it give?
A: 2.9%

Q: And the RBA [2]?
A: 1.7%

Q: What about the Activity [6] of the same compound?
A: Antagonist

Q: What about the Activity [12] of the same compound?
A: inactive

Q: For C[C@]12CC[C@H]3[C@@H](CCC4CC(=O)CC[C@@H]43)[C@@H]1CC[C@@H]2O (stereo partly specified), which relative binding affinity (RBA) [9] is on record?
A: 59

Q: What about the Relative activity [10] of the same compound?
A: 0.1

Q: CC12CCC(=O)C=C1CCC1C2C=CC2(C)C1C1CC1[C@@]21CCC(=O)O1 (stereo partly specified) was tested. Which RBA [1] did it give?
A: 650%

Q: And the RBA [11]?
A: 310%

Q: With CC(=O)[C@H]1CC[C@H]2[C@@H]3CCC4=CC(=O)CC[C@@H]4[C@H]3CC[C@]12C as the compound, how does the relative binding affinity (RBA) [13] read?
A: 650

Q: What about the Relative activity [14] of the same compound?
A: 10.7

— ChEMBL document CHEMBL1123888, “Aldosterone antagonists. 2. Synthesis and biological activities of 11,12-dehydropregnane derivatives” (J Med Chem, 1987)
